Experimental data reported in publication PMC3212727 (The Journal of Experimental Medicine, 2006).

Legend:
mTOR pathway [1] = experiment: GFP expression of irradiated MelJuSo cells by flow cytometry; assay type: cell-based, human; conditions: 20 nM rapamycin
Procedure, shortened: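 MelJuSo cells stably transfected with EGFP in pcDNA3 (CMV promoter) received 0 or 25 Gy γ-irradiation (137Cs, 0.75 Gy/min), with or without 20 nM rapamycin. GFP fluorescence was read by flow cytometry at 0, 4 or 24 h after irradiation. n = 6, mean ± SD.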

[2] = tested on: TAP1-GFP in MelJuSo cells; experiment: TAP mobility assay; assay type: cell-based, human; conditions: FRAP; for initial increase in intracellular peptides: measured 1 h after irradiation, Fig. 2A and unpublished data
Procedure, shortened: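 FRAP was run at 37°C on MelJuSo cells stably expressing TAP1-GFP, imaged 1 h after 4 Gy γ-irradiation. Some cells were pretreated with 10 μM lactacystin for 30 min, ATP-depleted with 0.05% NaAz plus […] 2-deoxyglucose for 30 min, or given cycloheximide. An ER spot was bleached at full laser power and recovery followed with an attenuated beam. Diffusion coefficient came from bleach-corrected recovery half-times: ≥3 experiments, mean ± SD.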

mTOR pathway [3] = experiment: Surface MHC class I expression of MelJuSo cells; assay type: cell-based, human; conditions: 25 Gy, 20 nM rapamycin, W6/32 flow cytometry, n = 4
Procedure, shortened: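 Human melanoma MelJuSo cells received 0–25 Gy γ-irradiation (137Cs, 0.75 Gy/min). They were cultured for the stated times with or without 20 nM rapamycin, stained for surface MHC class I with W6/32 and analysed by flow cytometry, with a background control lacking primary antibody. Mean fluorescence intensity was expressed relative to nonirradiated control cells.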

mTOR pathway [4] = experiment: Biosynthetic labeling and immunoprecipitation of MHC molecules; assay type: cell-based, human; conditions: HLA-A2-GFP MelJuSo, 0, 10 or 20 Gy, 6 h, 10 nM rapamycin, 35S-methionine/cystein 1 h
MC38 cells [5] = experiment: H2-Kb expression of MC38 cells by flow cytometry; assay type: cell-based, mouse; conditions: MC38, 20 Gy, 24 h, 20 nM rapamycin; FITC mAb H-2Kb
Procedure, shortened: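 MC38 murine colon adenocarcinoma cells (H-2b) were γ-irradiated with 20 Gy (137Cs, 0.75 Gy/min) and cultured 24 h with or without 20 nM rapamycin. They were then stained with FITC-labelled anti-H-2Kb mAb and analysed by flow cytometry against an isotype control antibody. Percentage of positive cells and mean fluorescence intensity were reported.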

MC38 cells [6] = experiment: 111In release cytotoxicity assay with gp70-specific CTL; assay type: cell-based, mouse; conditions: 20 nM rapamycin 24 h, then 18 h with CTL

CO[C@H]1C[C@@H]2CC[C@@H](C)[C@@](O)(O2)C(=O)C(=O)N2CCCC[C@H]2C(=O)O[C@H]([C@H](C)C[C@@H]2CC[C@@H](O)[C@H](OC)C2)CC(=O)[C@H](C)/C=C(\C)[C@@H](O)[C@@H](OC)C(=O)[C@H](C)C[C@H](C)/C=C/C=C/C=C/1C [rapamycin]
GFP expression in response to ionizing radiation (mTOR pathway [1]; MelJuSo-EGFP (CMV promoter), 25 Gy, 24 h, n = 6): no increase in GFP expression
GFP expression in nonirradiated cells (mTOR pathway [1]; MelJuSo-EGFP, no radiation): decreased GFP expression
initial increase in intracellular peptides [2]: not inhibited
MHC class I expression 4 h after irradiation (mTOR pathway [3]; 4 h): No effect
radiation-induced increase in MHC class I expression 24 h after irradiation (mTOR pathway [3]; 24 h): markedly reduced
translation of GFP-tagged and endogenous MHC class I molecules, H chains and MHC class II molecules (mTOR pathway [4]): inhibited
radiation-induced up-regulation of MHC class I expression (MC38 cells [5]): can be inhibited
lysis of irradiated MC38 cells by gp70-specific CTL (MC38 cells [6]; 20 Gy, E:T 100:1 to 3.125:1): enhanced lysis in a rapamycin-dependent fashion
CTL recognition of nonirradiated cells (MC38 cells [6]; MC38, no radiation): no effect

C[C@@H]1C[C@@H]([C@H](O)CC2CC(=O)NC(=O)C2)C(=O)[C@@H](C)C1 [cycloheximide]
initial increase in intracellular peptides [2]: not inhibited
TAP activity in irradiated cells ([2]; pretreatment before irradiation, 4 Gy, measured 1 h later, n = 9): no effect on TAP activity
